Data published in ChEMBL document CHEMBL4402612, “Heterodimeric Analogues of the Potent Y1R Antagonist 1229U91, Lacking One of the Pharmacophoric C-Terminal Structures, Retain Potent Y1R Affinity and Show Improved Selectivity over Y4R” (J Med Chem, 2020).
Positions of bridges follow the written chain, without caps; N, C: chain ends. Non-standard residues stand in square brackets, D forms with d. Residues, ends and D or L forms follow the SMILES beside them. Chains are numbered I, II in the order given. Orn = NCCC[C@H](N)C(=O)O; Dap = NC[C@H](N)C(=O)O

What was measured:
[1] = biological target: T1, Neuropeptide Y receptor type 1 (Homo sapiens, UniProt P25929); assay: Displacement of (sCy5)-[Lys2 Arg4]-BVD15 from GFP-tagged Y1R in human HEK293T cells assessed as inhibitory constant incubated for 5 mins followed by (sCy5)-[Lys2 Arg4]-BVD15 addition and measured after 30 mins by fluorescence based assay; format: cell-based
T1 sequence (P25929 whole entry): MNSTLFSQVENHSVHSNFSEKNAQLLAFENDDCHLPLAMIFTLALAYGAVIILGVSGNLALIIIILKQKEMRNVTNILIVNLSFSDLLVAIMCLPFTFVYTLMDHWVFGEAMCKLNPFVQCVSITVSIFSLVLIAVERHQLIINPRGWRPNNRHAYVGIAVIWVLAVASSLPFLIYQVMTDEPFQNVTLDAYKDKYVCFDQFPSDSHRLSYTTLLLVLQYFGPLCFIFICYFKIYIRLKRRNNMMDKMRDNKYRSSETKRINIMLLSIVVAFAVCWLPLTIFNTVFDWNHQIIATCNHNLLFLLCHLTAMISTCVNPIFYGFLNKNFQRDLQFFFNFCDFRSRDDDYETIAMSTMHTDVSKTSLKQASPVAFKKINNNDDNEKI

[2] = biological target: T2, Neuropeptide Y receptor type 4 (Homo sapiens, UniProt P50391); assay: Displacement of (sCy5)-[Lys2 Arg4]-BVD15 from GFP-tagged Y4R in human HEK293T cells assessed as inhibitory constant incubated for 5 mins followed by (sCy5)-[Lys2 Arg4]-BVD15 addition and measured after 30 mins by fluorescence based assay; format: cell-based
In short: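 Competitors (10^-10–10^-6 M) added in HBSS/0.1% BSA with H33342 for 5 min, then 100 nM final (sCy5)-[Lys²Arg⁴]-BVD15 for 30 min at 37 °C. Washed and imaged confocally; granule counts per cell. Non-specific binding with 100 nM PP.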

Homo sapiens = organism: Homo sapiens; assay: Selectivity index, ratio of Ki of GFP-tagged Y4R in human HEK293T cells to Ki GFP-tagged Y1R in human HEK293T cells; format: cell-based
In short: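 Ratio of mean Ki values, Y4/Y1, from whole-cell competition binding in tetracycline-induced 293TR Y1-GFP or Y4-GFP cells. Tracer was 100 nM (sCy5)-[Lys²Arg⁴]-BVD15, added after 5 min competitor preincubation, then 30 min at 37 °C, with imaging read-out.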

[3] = biological target: T2, Neuropeptide Y receptor type 4; assay: Agonist activity at Y4R in human HEK293T cells assessed as increase in beta-arrestin recruitment incubated for 60 mins by Hoechst 33342 dye based fluorescence analysis
[4] = biological target: T2, Neuropeptide Y receptor type 4; assay: Agonist activity at Y4R in human HEK293T cells assessed as increase in beta-arrestin recruitment incubated for 60 mins by Hoechst 33342 dye based fluorescence analysis relative to pancreatic polypeptide
[5] = biological target: T3, Neuropeptide Y receptor type 1 (Homo sapiens) (UniProt P25929); assay: Potency index, ratio of Ki of compound to Ki of 1229U91 for displacement of (sCy5)-[Lys2 Arg4]-BVD15 from GFP-tagged Y1R in human HEK293T cells assessed as inhibitory constant incubated for 5 mins followed by (sCy5)-[Lys2 Arg4]-BVD15 addition and measured after 30 mins by fluorescence based assay
T3 sequence (whole entry): T1 sequence (P25929 whole entry)

T2 sequence (P50391 whole entry): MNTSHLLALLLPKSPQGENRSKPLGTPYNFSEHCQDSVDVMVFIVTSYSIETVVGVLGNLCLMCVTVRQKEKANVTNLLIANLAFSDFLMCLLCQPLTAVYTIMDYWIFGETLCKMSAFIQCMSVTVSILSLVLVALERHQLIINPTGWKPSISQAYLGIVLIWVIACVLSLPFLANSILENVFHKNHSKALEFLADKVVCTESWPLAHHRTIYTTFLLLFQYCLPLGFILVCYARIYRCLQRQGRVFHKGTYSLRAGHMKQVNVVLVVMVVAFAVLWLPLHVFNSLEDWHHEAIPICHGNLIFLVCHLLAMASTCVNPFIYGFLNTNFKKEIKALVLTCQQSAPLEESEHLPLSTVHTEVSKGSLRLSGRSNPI

Structure (SMILES)	Ki [1] [nM]	Ki [2] [nM]	Ratio Ki (Homo sapiens)	EC50 [3] [nM]	Rmax [4] [%]	Ki ratio [5]
CC[C@H](C)[C@H](N)C(=O)N[C@H]1CCC(=O)NC[C@@H](C(=O)N[C@@H](Cc2ccc(O)cc2)C(=O)N[C@@H](CCCNC(=N)N)C(=O)N[C@@H](CC(C)C)C(=O)N[C@@H](CCCNC(=N)N)C(=O)N[C@@H](Cc2ccc(O)cc2)C(N)=O)NC(=O)[C@@H]2CCCN2C(=O)[C@@H](NC(=O)[C@@H](N)[C@@H](C)CC)CCC(=O)NC[C@@H](C(=O)N[C@@H](Cc2ccc(O)cc2)C(=O)N[C@@H](C)C(=O)N[C@@H](CC(C)C)C(=O)N[C@@H](CCCNC(=N)N)C(=O)N[C@@H](Cc2ccc(O)cc2)C(N)=O)NC(=O)[C@@H]2CCCN2C1=O (I: H-IEP[Dap]YALRY-NH2 / II: H-IEP[Dap]YRLRY-NH2; amide I:2-II:4, I:4-II:2)	0.575	245	419	7.59	49.1	2
CC[C@H](C)[C@H](N)C(=O)N[C@H]1CCC(=O)NC[C@@H](C(=O)N[C@@H](Cc2ccc(O)cc2)C(=O)N[C@@H](CCCNC(=N)N)C(=O)N[C@@H](CC(C)C)C(=O)N[C@@H](CCCNC(=N)N)C(=O)N[C@@H](Cc2ccc(O)cc2)C(N)=O)NC(=O)[C@@H]2CCCN2C(=O)[C@@H](NC(=O)[C@@H](N)[C@@H](C)CC)CCC(=O)NC[C@@H](C(=O)N[C@@H](Cc2ccc(O)cc2)C(=O)N[C@@H](CCCNC(=N)N)C(=O)N[C@@H](CC(C)C)C(=O)N[C@@H](C)C(=O)N[C@@H](Cc2ccc(O)cc2)C(N)=O)NC(=O)[C@@H]2CCCN2C1=O (I: H-IEP[Dap]YRLAY-NH2 / II: H-IEP[Dap]YRLRY-NH2; amide I:2-II:4, I:4-II:2)	0.363	170	427	5.13	50.2	
CC[C@H](C)[C@H](N)C(=O)N[C@H]1CCC(=O)NC[C@@H](C(=O)N[C@@H](Cc2ccc(O)cc2)C(=O)N[C@@H](CCCNC(=N)N)C(=O)N[C@@H](CC(C)C)C(=O)N[C@@H](CCCNC(=N)N)C(=O)N[C@@H](Cc2ccc(O)cc2)C(N)=O)NC(=O)[C@@H]2CCCN2C(=O)[C@@H](NC(=O)[C@@H](N)[C@@H](C)CC)CCC(=O)NC[C@@H](C(=O)N[C@@H](Cc2ccc(O)cc2)C(=O)N[C@@H](CCCNC(=N)N)C(=O)N[C@@H](CC(C)C)C(=O)N[C@@H](CCCNC(=N)N)C(=O)N[C@@H](C)C(N)=O)NC(=O)[C@@H]2CCCN2C1=O (I: H-IEP[Dap]YRLRA-NH2 / II: H-IEP[Dap]YRLRY-NH2; amide I:2-II:4, I:4-II:2)	0.257	174	676	6.76	55.2	
CC[C@H](C)[C@H](N)C(=O)N[C@H]1CCC(=O)NC[C@@H](C(=O)N[C@@H](Cc2ccc(O)cc2)C(=O)N[C@@H](CCCN=C(N)N)C(=O)N[C@@H](CC(C)C)C(=O)N[C@@H](CCCN=C(N)N)C(=O)N[C@@H](Cc2ccc(O)cc2)C(N)=O)NC(=O)[C@@H]2CCCN2C(=O)[C@@H](NC(=O)[C@@H](N)[C@@H](C)CC)CCC(=O)NC[C@@H](C(=O)N[C@@H](Cc2ccc(O)cc2)C(=O)N[C@@H](CCCN=C(N)N)C(=O)N[C@@H](CC(C)C)C(=O)N[C@@H](CCCN=C(N)N)C(=O)N[C@@H](Cc2ccc(O)cc2)C(N)=O)NC(=O)[C@@H]2CCCN2C1=O (I: H-IEP[Dap]YRLRY-NH2 / II: H-IEP[Dap]YRLRY-NH2; amide I:2-II:4, I:4-II:2)	0.295 to 1.02	41.7 to 89.1	87 to 141	11.2 to 37.2	21.8 to 36.1	
CC[C@H](C)[C@H](N)C(=O)N[C@H]1CCC(=O)NCCC[C@@H](C(=O)N[C@@H](Cc2ccc(O)cc2)C(=O)N[C@@H](CCCNC(=N)N)C(=O)N[C@@H](CC(C)C)C(=O)N[C@@H](CCCNC(=N)N)C(=O)N[C@@H](Cc2ccc(O)cc2)C(N)=O)NC(=O)[C@@H]2CCCN2C(=O)[C@@H](NC(=O)[C@@H](N)[C@@H](C)CC)CCC(=O)NCCC[C@@H](C(=O)N[C@@H](Cc2ccc(O)cc2)C(=O)N[C@@H](CCCNC(=N)N)C(=O)N[C@@H](CC(C)C)C(=O)N[C@@H](CCCNC(=N)N)C(=O)N[C@@H](Cc2ccc(O)cc2)C(N)=O)NC(=O)[C@@H]2CCCN2C1=O (I: H-IEP[Orn]YRLRY-NH2 / II: H-IEP[Orn]YRLRY-NH2; amide I:2-II:4, I:4-II:2)	12.9	63.1	4.9	4.27	33	
